Test results as given in ChEMBL document CHEMBL1132185, “3-O-Desacyl monophosphoryl lipid A derivatives: synthesis and immunostimulant activities” (J Med Chem, 1999).

Experiments:
[1] = (§1) lethal toxicity produced when compound is administered along with […] (iv); format: organism-based, Homo sapiens; conditions: mouse, in vivo
Homo sapiens = species on record: Homo sapiens; assay: Relative ex vivo cytokine induction in human whole blood stimulated with 10 ug/mL (done by ELISA)for Interleukin (IL1-beta); format: functional
Procedure, shortened: (§2)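 Heparinized whole blood from one healthy human volunteer, 0.45 mL, was mixed with 0.05 mL PBS (pH 7.4) containing test compound. It was incubated 4 h at 37 °C with shaking, then diluted with 1.5 mL PBS and centrifuged. Supernatant TNF-α and IL-1β were quantified in duplicate by sandwich ELISA.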

Mus musculus [2] = species on record: Mus musculus; assay: Adjuvant activity was assessed by measuring tetanus toxoid-specific antibody responses in serum of mice immunised. (evaluated as IgG1); format: functional
Procedure, shortened: (§3)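 Mice immunised on day 0 and day 21 with tetanus toxoid (2 μg per 2 mL emulsion) plus test article in 2.5% oil-water emulsion (12% lecithin-squalene oil phase; 0.1% Tween 80-saline aqueous phase). Controls received toxoid in 2.5% oil-water vehicle. Sera were taken from the orbital plexus 14 days after the second injection, diluted 2-fold ×11 from 1:200 and tested individually by toxoid-coated ELISA. Values are test titer/vehicle control titer.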

Mus musculus [3] = species on record: Mus musculus; assay: Adjuvant activity was assessed by measuring tetanus toxoid-specific antibody responses in serum of mice immunised. (evaluated as IgG2b); format: functional; procedure, shortened: as §3
Mus musculus [4] = species on record: Mus musculus; assay: Adjuvant activity was assessed by measuring tetanus toxoid-specific antibody responses in serum of mice immunised. (evaluated as total Ig); format: functional; procedure, shortened: as §3
[5] = Ability to induce iNOS gene expression assessed in an in vitro system utilizing peritoneal exudate cells(PEC) from Propionibacterium acnes-primed mice; format: functional; conditions: Mus musculus; read-out: ED50 (the source's name)
Procedure, shortened: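 ICR mice (female, 4-8 weeks) primed i.p. on day 0 with 1 mg heat-killed P. acnes in 0.2 mL saline; peritoneal exudate cells harvested day 4, adhered at 2 × 10^5 cells/well, nonadherent cells washed off. Test materials at various concentrations, in quadruplicate, in RPMI-1640 with 10% FCS for 24 h at 37 °C. Supernatant nitrite measured by Griess reaction; ED50 from nonlinear curve fit.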

Oryctolagus cuniculus [6] = assay: Total temperature rise in three rabbits at a dose of 10 ug/kg; format: functional
Procedure, shortened: (§4)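 USP three-rabbit pyrogen test in New Zealand white rabbits (female, 1.5–5.0 kg). Stocks were 100 µg/mL in 10% aq EtOH, diluted in D5W and given into the marginal ear vein at 3 mL/kg. Rectal temperature was taken every 30 min for 3 h and the maximum rise over baseline recorded per rabbit. MPD is the dose giving a three-rabbit total rise ≥1.2 °C.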

Oryctolagus cuniculus [7] = species on record: Oryctolagus cuniculus; assay: Minimum pyrogenic dose(MPD) was determined; format: functional; procedure, shortened: as §4
[8] = molecular target: Tumor necrosis factor (Homo sapiens) (UniProt P01375); assay: Relative ex vivo cytokine induction in human whole blood stimulated with 10 ug/mL (done by ELISA) for Tumor necrosis factor alpha; format: functional, tissue-based; procedure, shortened: as §2
Sequence of Tumor necrosis factor (Homo sapiens) (P01375 whole entry): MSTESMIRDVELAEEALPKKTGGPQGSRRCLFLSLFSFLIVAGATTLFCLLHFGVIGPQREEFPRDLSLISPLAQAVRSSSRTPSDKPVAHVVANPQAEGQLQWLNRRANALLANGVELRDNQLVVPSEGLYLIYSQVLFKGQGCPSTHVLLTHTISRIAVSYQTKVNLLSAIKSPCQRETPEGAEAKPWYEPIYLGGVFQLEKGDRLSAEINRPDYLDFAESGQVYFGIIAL

Mus musculus [9] = species on record: Mus musculus; assay: Adjuvant activity was assessed by measuring tetanus toxoid-specific antibody responses in serum of mice immunised. (evaluated as IgG2a); format: functional; procedure, shortened: as §3
[10] = as §1; format: organism-based; conditions: in vivo

| Compound | LD50 [1] [µg] | Induction (Homo sapiens) | Adjuvant activity (Mus musculus [2]) | Adjuvant activity (Mus musculus [3]) | Adjuvant activity (Mus musculus [4]) | EC50 [5] [ng/mL] | Fever response (Oryctolagus cuniculus [6]) [°C] | MPD (Oryctolagus cuniculus [7]) [µg/kg] | Induction [8] | Adjuvant activity (Mus musculus [9]) | LD50 [10] [µg] |
| --- | --- | --- | --- | --- | --- | --- | --- | --- | --- | --- | --- |
| CCCCCCCCCCC[C@H](CC(=O)NC1C(O)OC(COC2OC(CO)C(OP(=O)(O)O)C(OC(=O)C[C@@H](CCCCCCCCCCC)OC(=O)CCCCCCCCC)C2NC(=O)C[C@@H](CCCCCCCCCCC)OC(=O)CCCCCCCCC)C(O)C1O)OC(=O)CCCCCCCCC.CCN(CC)CC (some centres undefined) | 0.02 | 7.3 | 2.4 | 4.3 | 6.2 | 0.05 | 4.1 | <0.06 | 3 | 6 |  |
| CCCCCCCCCCC[C@H](CC(=O)NC1C(O)OC(COC2OC(CO)C(OP(=O)(O)O)C(OC(=O)C[C@@H](CCCCCCCCCCC)OC(=O)CCCCC)C2NC(=O)C[C@@H](CCCCCCCCCCC)OC(=O)CCCCC)C(O)C1O)OC(=O)CCCCC.CCN(CC)CC (some centres undefined) |  |  |  |  |  | > 10000 | 1.7 | 10 |  |  | 4 |
| CCCCCCCCCCCC(=O)O[C@H](CCCCCCCCCCC)CC(=O)NC1C(O)OC(COC2OC(CO)C(OP(=O)(O)O)C(OC(=O)C[C@@H](CCCCCCCCCCC)OC(=O)CCCCCCCCCCC)C2NC(=O)C[C@@H](CCCCCCCCCCC)OC(=O)CCCCCCCCCCC)C(O)C1O.CCN(CC)CC (some centres undefined) | 0.04 | 2.9 |  |  |  | 1 | 5.3 | <2.5 | 4.6 |  |  |
| CCCCCCCCCCCCCC(=O)O[C@H](CCCCCCCCCCC)CC(=O)NC1C(O)OC(COC2OC(CO)C(OP(=O)(O)O)C(OC(=O)C[C@@H](CCCCCCCCCCC)OC(=O)CCCCCCCCCCCCC)C2NC(=O)C[C@@H](CCCCCCCCCCC)OC(=O)CCCCCCCCCCCCC)C(O)C1O.CCN(CC)CC (some centres undefined) | 1 | 3.4 | 4.5 | 4.5 | 8.2 | 5 | 0.3 | 15 | 1.7 | 14.6 |  |
| CCCCCCCCCCC[C@H](CC(=O)NC1C(O)OC(COC2OC(CO)C(OP(=O)(O)O)C(OC(=O)C[C@@H](CCCCCCCCCCC)OC(=O)CCC)C2NC(=O)C[C@@H](CCCCCCCCCCC)OC(=O)CCC)C(O)C1O)OC(=O)CCC.CCN(CC)CC (some centres undefined) |  |  |  |  |  | > 10000 | 1.5 | 10 |  |  | 4.5 |
| CCCCCCCCCCC[C@H](CC(=O)NC1C(O)OC(COC2OC(CO)C(OP(=O)(O)O)C(OC(=O)C[C@@H](CCCCCCCCCCC)OC(=O)CCCCCCC)C2NC(=O)C[C@@H](CCCCCCCCCCC)OC(=O)CCCCCCC)C(O)C1O)OC(=O)CCCCCCC.CCN(CC)CC (some centres undefined) |  |  |  |  |  | 0.3 | 3.9 | <2.5 |  |  | 0.2 |
| CCCCCCCCCCCCCCCC(=O)O[C@H](CCCCCCCCCCC)CC(=O)NC1C(O)OC(COC2OC(CO)C(OP(=O)(O)O)C(OC(=O)C[C@@H](CCCCCCCCCCC)OC(=O)CCCCCCCCCCCCC)C2NC(=O)C[C@@H](CCCCCCCCCCC)OC(=O)CCCCCCCCCCC)C(O)C1O.CCN(CC)CC (some centres undefined) | 1 | 1.4 |  |  |  | 10 | 0.6 | 15 | 1.6 |  |  |
